{"source": "paper PMC9545559", "about": "(International Journal of Cancer, 2022)", "type_in_all_cases": "in vivo, human", "key": {"[1]": {"tested_on": "patients with untreated locally advanced or metastatic PDAC", "test": "Phase II safety and adverse events", "details": "for patients with dose reduced due to occurrence of AEs: n = 24, combination ivaltinostat + gemcitabine + erlotinib; for Anemia, Number of patients (%) / Anorexia, Number of patients (%) / Fatigue, Number of patients (%) / Febrile neutropenia, Number of patients (%) / Neutropenia, Number of patients (%) / Pneumonia, Number of patients (%) / Thrombocytopenia, Number of patients (%): treatment-related", "in_short": "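Patients on ivaltinostat 250 mg/m2 IV with gemcitabine 1000 mg/m2 IV (days 1, 8, 15) and erlotinib 100 mg/day orally, 28-day cycles. Vital signs, AEs, ADRs, serious AEs, ECG and clinical laboratory tests checked on days 1, 8 and 15 of each cycle. AEs graded by NCI CTCAE v4.0. Safety set: all patients given ≥1 dose.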"}, "[2]": {"test": "Pharmacokinetic analysis of ivaltinostat in the phase I study", "details": "first day after single administration, mean"}, "[3]": {"tested_on": "patients with untreated locally advanced or metastatic PDAC", "test": "Phase I 3 + 3 dose escalation", "details": "Level III: ivaltinostat 312.5 mg/m^2 + gemcitabine + erlotinib; four patients", "in_short": "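3 + 3 escalation: ivaltinostat IV from 187.5 to 250 or 312.5 mg/m2, plus gemcitabine 1000 mg/m2 IV on days 1, 8, 15 and erlotinib 100 mg/day orally in 28-day cycles. DLT graded by NCI CTC v4.0: grade 4 neutropenia ≥6 days, grade 3/4 thrombocytopenia with bleeding, grade 3 neutropenia with fever >38.5°C, or drug-related nonhematologic grade 3/4 toxicity. MTD: ≤1 DLT per six-patient cohort.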"}, "[4]": {"details": "24 subjects, ivaltinostat + gemcitabine + erlotinib"}}, "data": [{"molecule": "C#Cc1cccc(Nc2ncnc3cc(OCCOC)c(OCCOC)cc23)c1", "note": "[erlotinib, reference compound]", "values": [{"measurement": "patients with dose reduced due to occurrence of AEs", "setting": "[1]", "value": "no patient received a reduced dose"}]}, {"molecule": "Nc1ccn([C@@H]2O[C@H](CO)[C@@H](O)C2(F)F)c(=O)n1", "note": "[gemcitabine, reference compound]", "values": [{"measurement": "patients with dose reduced due to occurrence of AEs", "setting": "[1]", "value": 12.5, "unit": "%"}]}, {"molecule": "CN(C)CCCNC(=O)/C(=C/CCCCC(=O)NO)COc1cccc2ccccc12", "note": "[ivaltinostat]", "values": [{"measurement": "Cmax", "setting": "[2]; 187.5 mg/m^2 iv, n=3", "value": 9553, "unit": "ng/mL"}, {"measurement": "Terminal half-life", "setting": "[2]; 187.5 mg/m^2 iv, n=3", "value": 7.3, "unit": "h"}, {"measurement": "Cmax", "setting": "[2]; 250 mg/m^2 iv, n=3", "value": 8062, "unit": "ng/mL"}, {"measurement": "Terminal half-life", "setting": "[2]; 250 mg/m^2 iv, n=3", "value": 5.7, "unit": "h"}, {"measurement": "Cmax", "setting": "[2]; 312.5 mg/m^2 iv, n=4", "value": "12 782 ng/mL"}, {"measurement": "Terminal half-life", "setting": "[2]; 312.5 mg/m^2 iv, n=4", "value": 6.6, "unit": "h"}, {"measurement": "drop-out of the study due to intolerable AEs", "setting": "[1]", "value": "no cases"}, {"measurement": "subjects with ADRs of grade 3 or 4 severity", "setting": "[1]; 15 of 24 subjects", "value": 62.5, "unit": "%"}, {"measurement": "ADR: decreased appetite", "setting": "[1]; 24 subjects", "value": 11, "unit": "events"}, {"measurement": "ADR: decreased platelet count", "setting": "[1]; 24 subjects", "value": 15, "unit": "events"}, {"measurement": "ADR: nausea", "setting": "[1]; 24 subjects", "value": 10, "unit": "events"}, {"measurement": "ADR: rash", "setting": "[1]; 24 subjects", "value": 11, "unit": "events"}, {"measurement": "ADR: vomiting", "setting": "[1]; 24 subjects", "value": 10, "unit": "events"}, {"measurement": "ADRs with grade 3 or 4 severity", "setting": "[1]; 24 subjects", "value": 26, "unit": "events"}, {"measurement": "grade 5 (death) events", "setting": "[1]; 24 subjects", "value": "no grade 5 (death) events"}, {"measurement": "AEs reported", "setting": "[1]; [4]", "value": 218, "unit": "events"}, {"measurement": "adverse drug reactions (ADRs)", "setting": "[1]; [4]", "value": 114, "unit": "events"}, {"measurement": "patients with dose reduced due to occurrence of AEs", "setting": "[1]", "value": 12.5, "unit": "%"}, {"measurement": "treatment-related grade 3 or 4 anemia", "setting": "[1]; n = 24, text", "value": 16.7, "unit": "%"}, {"measurement": "treatment-related grade 3 or 4 neutropenia", "setting": "[1]; n = 24, text", "value": 33.3, "unit": "%"}, {"measurement": "treatment-related grade 3 or 4 thrombocytopenia", "setting": "[1]; n = 24, text", "value": 29.2, "unit": "%"}, {"measurement": "Anemia, Number of patients (%)", "setting": "[1]; Grade 3 (n = 24)", "value": "4 (16.7) patients (%)"}, {"measurement": "Anorexia, Number of patients (%)", "setting": "[1]; Grade 3 (n = 24)", "value": "2 (8.3) patients (%)"}, {"measurement": "Fatigue, Number of patients (%)", "setting": "[1]; Grade 3 (n = 24)", "value": "2 (8.3) patients (%)"}, {"measurement": "Febrile neutropenia, Number of patients (%)", "setting": "[1]; Grade 3 (n = 24)", "value": "2 (8.3) patients (%)"}, {"measurement": "Neutropenia, Number of patients (%)", "setting": "[1]; Grade 3 (n = 24)", "value": "3 (12.5) patients (%)"}, {"measurement": "Pneumonia, Number of patients (%)", "setting": "[1]; Grade 3 (n = 24)", "value": "0 patients (%)"}, {"measurement": "Thrombocytopenia, Number of patients (%)", "setting": "[1]; Grade 3 (n = 24)", "value": "4 (16.7) patients (%)"}, {"measurement": "Anemia, Number of patients (%)", "setting": "[1]; Grade 4 (n = 24)", "value": "0 patients (%)"}, {"measurement": "Anorexia, Number of patients (%)", "setting": "[1]; Grade 4 (n = 24)", "value": "0 patients (%)"}, {"measurement": "Fatigue, Number of patients (%)", "setting": "[1]; Grade 4 (n = 24)", "value": "0 patients (%)"}, {"measurement": "Febrile neutropenia, Number of patients (%)", "setting": "[1]; Grade 4 (n = 24)", "value": "0 patients (%)"}, {"measurement": "Neutropenia, Number of patients (%)", "setting": "[1]; Grade 4 (n = 24)", "value": "5 (20.8) patients (%)"}, {"measurement": "Pneumonia, Number of patients (%)", "setting": "[1]; Grade 4 (n = 24)", "value": "1 (4.2) patients (%)"}, {"measurement": "Thrombocytopenia, Number of patients (%)", "setting": "[1]; Grade 4 (n = 24)", "value": "3 (12.5) patients (%)"}, {"measurement": "Anemia, Number of patients (%)", "setting": "[1]; Total grade 3 and 4 (n = 24)", "value": "4 (16.7) patients (%)"}, {"measurement": "Anorexia, Number of patients (%)", "setting": "[1]; Total grade 3 and 4 (n = 24)", "value": "2 (8.3) patients (%)"}, {"measurement": "Fatigue, Number of patients (%)", "setting": "[1]; Total grade 3 and 4 (n = 24)", "value": "2 (8.3) patients (%)"}, {"measurement": "Febrile neutropenia, Number of patients (%)", "setting": "[1]; Total grade 3 and 4 (n = 24)", "value": "2 (8.3) patients (%)"}, {"measurement": "Neutropenia, Number of patients (%)", "setting": "[1]; Total grade 3 and 4 (n = 24)", "value": "8 (33.3) patients (%)"}, {"measurement": "Pneumonia, Number of patients (%)", "setting": "[1]; Total grade 3 and 4 (n = 24)", "value": "1 (4.2) patients (%)"}, {"measurement": "Thrombocytopenia, Number of patients (%)", "setting": "[1]; Total grade 3 and 4 (n = 24)", "value": "7 (29.2) patients (%)"}, {"measurement": "dose-limiting toxicity (DLT)", "setting": "[3]", "value": "A DLT, febrile neutropenia grade 3"}]}]}
